Compound activity deposited in PubChem by Broad Institute.
CFTR F508del cor = correctors of CFTR F508del function in bronchial epithelial cells; activity (quench increase), % at 7.58 µM; 350,000 compounds, 0.36% hits; CFBE cells, YFP halide quenching; stimulated with forskolin plus potentiator P3; % fluorescence drop versus neutral controls; AID 720511;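 active means mean added fluorescence quench of at least 8% versus neutral control, with both replicates also reaching 8%; inconclusive means only one of the mean or replicate conditions met; inactive means mean below 8% and not both replicates reaching 8%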;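 further: cells transiently co-express mutant CFTR-F508del with the halide-sensitive YFP; corrector assay measuring rescue of mutant channel to the surface after 24 h compound exposure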
DENV2 CPE = DENV2-induced cell death inhibition | DENV2-infected cells, cytopathic effect rescue, plate reader | CPE inhibition, % at 9.99 µM | 350,000 compounds, 1.7% hits | AID 651640; in the data active means CPE inhibition above about 20%, passing the limit was not always enough; inconclusive means no clear call, values can overlap the other calls; tested in BHK-21 cells;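 further: 0% = median of neutral control wells and 100% = median of positive control wells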
E-selectin induc = E-selectin induction on HUVECs; HUVEC E-selectin immunofluorescence imaging; normalized: neutral wells 0, TNF-alpha wells 100; activation, % at 7.58 µM; 260,000 compounds, 0.37% hits; AID 686992;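 active means mean E-selectin-positive cell signal at least 10% of the positive control, reached in at least 60% of replicates, without over 20% cell loss; inconclusive means no rule given, readout overlaps actives, possibly toxicity-flagged; inactive means the rest, including those meeting only one limit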
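System: HUVEC, human umbilical vein endothelial cells; quantity: 3,000 cells/well; buffer or medium: EGM-2 medium, gelatin-coated wells; dosing: single-point compound dose; detection: immunofluorescence imaging; evaluation: % PE-positive cells; benchmarks: TNF-alpha, DMSO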
ERAP1 HTS inh = blocks human ERAP1 aminopeptidase activity | Q9NZ08 | inhibition, % at 10.7 µM | recombinant ERAP1, Leu-AMC fluorescence, 60 min | AID 652197 | 340,000 compounds, 0.15% hits;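 active means mean replicate inhibition of at least 30%, or all replicates individually reaching that 30% level; inactive means mean below 30% and not every replicate reaching it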;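 further: 0% = neutral control wells and 100% = L-leucinethiol positive control wells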
Target sequence (Q9NZ08 whole entry, looked up): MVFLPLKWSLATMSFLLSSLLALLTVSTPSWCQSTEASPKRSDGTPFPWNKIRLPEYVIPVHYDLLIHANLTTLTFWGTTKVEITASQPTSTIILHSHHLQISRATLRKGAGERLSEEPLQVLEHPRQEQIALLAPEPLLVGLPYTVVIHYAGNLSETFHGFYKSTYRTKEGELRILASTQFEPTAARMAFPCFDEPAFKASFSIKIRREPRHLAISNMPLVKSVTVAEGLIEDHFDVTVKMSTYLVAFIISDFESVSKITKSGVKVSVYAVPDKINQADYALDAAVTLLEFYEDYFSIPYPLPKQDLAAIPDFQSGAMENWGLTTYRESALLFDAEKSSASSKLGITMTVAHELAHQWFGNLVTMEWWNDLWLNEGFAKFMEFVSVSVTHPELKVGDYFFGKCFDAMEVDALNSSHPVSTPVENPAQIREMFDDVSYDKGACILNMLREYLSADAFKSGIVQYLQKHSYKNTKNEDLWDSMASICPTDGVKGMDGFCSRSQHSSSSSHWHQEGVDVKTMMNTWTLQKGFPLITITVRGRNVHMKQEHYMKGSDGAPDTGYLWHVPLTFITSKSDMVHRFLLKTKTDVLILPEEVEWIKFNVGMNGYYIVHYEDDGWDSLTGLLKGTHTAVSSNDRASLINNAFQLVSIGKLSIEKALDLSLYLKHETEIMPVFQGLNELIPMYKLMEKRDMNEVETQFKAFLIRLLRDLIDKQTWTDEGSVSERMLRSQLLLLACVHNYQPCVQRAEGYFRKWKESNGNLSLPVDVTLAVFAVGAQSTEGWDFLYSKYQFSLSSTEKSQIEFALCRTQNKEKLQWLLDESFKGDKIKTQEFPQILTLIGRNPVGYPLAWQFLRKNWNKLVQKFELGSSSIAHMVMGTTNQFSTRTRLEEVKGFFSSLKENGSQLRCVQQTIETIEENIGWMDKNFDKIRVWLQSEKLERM
FGF22 binding = binders of recombinant human FGF22 by thermal shift; AID 651658; activity (Tm shift, normalised), % at 9.99 µM; SYPRO orange fluorescence; percent of sucrose octasulfate shift, DMSO zero; Q9HCT0; 340,000 compounds, 1.5% hits;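 active means mean Tm shift, scaled 0 neutral to 100 positive control, at about 1.3% or above, every replicate too, limit read from the data; inconclusive means no clear call, values can overlap the other calls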
Starred values were filed as active, the others as inactive; ? = inconclusive; . = no result shown. An excerpt weighted towards active compounds, which were near 3.7% of everything screened.

SMILES	CFTR F508del cor	DENV2 CPE	E-selectin induc	ERAP1 HTS inh	FGF22 binding
COC(=O)CSc1nc(C)c(C)c(C)c1C(N)=O	-2	.	0	-10	43*
CCC(=O)c1ccc(OCC(=O)OCC(=O)N(C)CC(=O)Nc2ccc(F)cc2)cc1	-2	-9	0	-1	0
CCCCC(=O)Nc1cccc(C(C)O)c1 (stereo unspecified)	2	9	2	2	43*
Cc1ncc([N+](=O)[O-])n1CCOC(=O)C12CC3CC(CC(C3)C1)C2	0	4	2	3	0
O=C1[C@@H](Oc2ccccc2)[C@@H](c2ccncc2)N1c1ccncc1	3	28*	.	-2	0
CC=Cc1ccc2n(c1=O)C[C@H]1[C@H](CO)[C@@H](C(=O)N(C)C)N(Cc3cccc(F)c3)[C@@H]21 (mixture of isomers)	.	56*	0	-3	0
O=C(C1CCCC1)N1C[C@H]2[C@@H](c3ccccc31)[C@@H](CO)N2C(=O)Nc1cccc(F)c1	1	-4	0	1	0
COc1cccc(-c2ccc([C@H]3[C@@H](CO)N4CCCCN(C(=O)c5ccc(F)cc5)C[C@H]34)cc2)c1	-1	43*	0	0	1
CCCCCc1ccc(-c2cn(CCCOCc3ccccc3)nn2)cc1	0	.	0	-2	4.2*
COc1ccc2c3c([nH]c2c1)[C@H](CO)N(S(=O)(=O)c1ccc(C)cc1)CC31CN(C(=O)Cc2cccnc2)C1	-1	27*	0	1	0
Cc1ccc(S(=O)(=O)Nc2ccc3c(c2)C(=O)N([C@@H](C)CO)C[C@@H](C)[C@H](CN(C)S(=O)(=O)c2c(C)noc2C)OCCCC[C@@H](C)O3)cc1	-1	2	.	-2	-1
CC(C)NC(=O)N(C)C[C@@H]1Oc2cc(C3=CCCC3)ccc2S(=O)(=O)N([C@H](C)CO)C[C@H]1C	-2	-7	0	4	0
O=C(CN1CCOCC1)NCC[C@@H]1CC[C@H](NC(=O)Nc2ccc(C(F)(F)F)cc2)[C@@H](CO)O1	-1	.	0	0	0
COc1cccc(/C=C/C(=O)OCC(=O)Nc2ccc(N3CCOCC3)cc2)c1OC	2	-10	.	-1	44*
CC=Cc1ccc2n(c1=O)C[C@@H]1[C@@H](CO)[C@H](C(=O)NC3Cc4ccccc4C3)[C@H]2N1C(C)=O (mixture of isomers)	.	31*	0	1	0
O=S(=O)(c1cccs1)N1CCN(c2ccnc3cc(Cl)ccc23)CC1	1	64*	1	3	0
COc1ccc(NC(=O)N(C)C[C@H]2Oc3ccc(NC(=O)NC4CCCCC4)cc3CC(=O)N([C@@H](C)CO)C[C@H]2C)cc1	-3	.	-2	.	.
CCCNC(=O)N1[C@@H]2c3ccc(-c4cccc(F)c4)c(=O)n3C[C@H]1[C@H](CO)[C@H]2C(=O)NC1CCC1	3	-7	0	2	.
O=C(Nc1cc([N+](=O)[O-])ccc1O)c1ccc2c(c1)C(=O)N(Cc1ccco1)C2=O	0	26*	0	-1	0
COC(=O)C[C@@H]1C[C@@H]2c3cc(NC(=O)CN(C)C)ccc3O[C@@H]2[C@@H](CO)O1	-3	8	0	1	0
O=C(Cc1ccccn1)N1CC(=O)N2[C@H](CO)[C@@H](c3ccc(C#CC4CCCCC4)cc3)[C@@H]2C1	2	26*	0	1	.
CCCC(=O)N1CC2(CCN(C(C)=O)CC2)c2c(n(C)c3cc(OC)ccc23)[C@@H]1CO	-1	-1	0	-5	0
C[C@H]1CCCCO[C@H](CN(C)C(=O)Nc2ccccc2)[C@@H](C)CN([C@@H](C)CO)C(=O)c2cc(NC(=O)Nc3cccc4ccccc34)ccc2O1	-1	-3	0	2	.
CC(=O)CC[N+](C)(C)C	1	0	0	37*	0
COCC(=O)Nc1ccc2c(c1)OC[C@@H](C)N(Cc1cccc(F)c1)C[C@H](C)[C@H](OC)CN(C)C2=O	-1	35*	0	-1	0
SMILES	CFTR F508del cor	DENV2 CPE	E-selectin induc	ERAP1 HTS inh	FGF22 binding
CNC(=O)C[C@H]1CC[C@H]2[C@H](COc3ccc(NC(=O)Cc4cccs4)cc3C(=O)N2C)O1	1	1	0	.	0
C[C@H]1CN([C@@H](C)CO)C(=O)c2cccc(NC(=O)c3ccncc3)c2O[C@H]1CN(C)C(=O)Nc1cccc2ccccc12	-2	-8	-7	-2	-1
Cn1cnc(S(=O)(=O)N2CC[C@@H]3[C@H](CO)Nc4ccc(-c5ccc(F)cc5)cc4[C@@H]32)c1	2	46*	-1	1	0
COc1ccc(C#Cc2ccc3c(c2)[C@@H]2[C@@H](CCN2C(C)=O)[C@H](CO)N3)cc1	-1	-4	0	.	.
CCOC(=O)c1sc(Nc2nc(C)cc(C)n2)nc1C	13*	-1	1	-1	-1
COCC(=O)Nc1ccc2c(c1)OC[C@@H](C)N(Cc1cc(F)ccc1F)C[C@@H](C)[C@@H](OC)CN(C)C2=O	1	31*	0	1	0
O=C(Nc1ccc(C(=O)N2CCN(c3ccncc3)CC2)cc1)c1ccc(Br)o1	-3	23*	0	-5	0
COc1c(C(=O)Nc2ccc(Br)cn2)ccc2ccccc12	3	-4	0	3	0
COc1ccc2c3c([nH]c2c1)[C@H](CO)N(C(=O)c1ccccc1)CC31CN(S(=O)(=O)c2cccs2)C1	0	82*	0	.	0
CCC(=O)Nc1ccc2c(c1)OC[C@@H](C)N(CC1CC1)C[C@@H](C)[C@@H](OC)CN(C)C2=O	-2	3	0	-2	0
C[C@@H]1CN([C@H](C)CO)C(=O)Cc2cc(NC(=O)Cc3ccccc3)ccc2O[C@H]1CN(C)S(C)(=O)=O	1	-8	68*	3	0
C/C(=N\NC(=O)c1cc(C(C)C)[nH]n1)c1ccncc1	1	13	2	0	0
COc1cccc(N)c1	2	171*	.	.	0
COc1ccc(CN(C)C[C@@H]2Oc3c(NC(=O)c4cnccn4)cccc3C(=O)N([C@@H](C)CO)C[C@H]2C)cc1	0	1	54*	1	0
C=C(C)CN(CC)C(=O)CC1C(=O)NCCN1C (stereo unspecified)	.	5	.	13	0
C[C@@H]1CCCCO[C@H](CN(C)C(=O)Cc2ccccc2)[C@@H](C)CN([C@H](C)CO)C(=O)c2cc(NC(=O)NC3CCCCC3)ccc2O1	0	-1	0	.	0
Cc1cc(=O)oc2cc(OCC(=O)Nc3ccccc3C(N)=O)c(Cl)cc12	-5	-2	1	0	43*
Cc1noc(C)c1NC(=O)Nc1ccc2c(c1)C(=O)N([C@H](C)CO)C[C@@H](C)[C@H](CN(C)S(C)(=O)=O)O2	-3	5	-13	0	0
Cc1cc(C)n(-c2ccc(NC(=O)C3CCCCN3C(=O)c3ccoc3)cc2)n1 (stereo unspecified)	0	36*	0	-7	0
